Read-outs that look alike come from different tables or passages of the source. Each block holds one compound with its values, some of them ahead of it.
Experiments:
[1] = tested on: NPS induced hyperlocomotion; conditions: cited from earlier work
[2] = target: T1, NPSR (Homo sapiens, UniProt Q6W5P4); test: Radioligand binding assay, displacement of [125I]Y10-NPS on CHO-NPSR cells
T1 sequence (Q6W5P4 1-371): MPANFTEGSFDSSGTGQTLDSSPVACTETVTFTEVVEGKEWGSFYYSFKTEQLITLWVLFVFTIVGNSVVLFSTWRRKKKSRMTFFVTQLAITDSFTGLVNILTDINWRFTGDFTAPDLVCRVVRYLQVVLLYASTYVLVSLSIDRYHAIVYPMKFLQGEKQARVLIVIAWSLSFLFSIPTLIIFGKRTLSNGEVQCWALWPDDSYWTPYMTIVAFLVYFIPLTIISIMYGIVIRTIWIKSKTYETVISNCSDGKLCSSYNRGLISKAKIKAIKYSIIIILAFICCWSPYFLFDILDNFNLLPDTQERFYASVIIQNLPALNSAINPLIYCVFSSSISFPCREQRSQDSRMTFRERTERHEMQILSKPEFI
Procedure, shortened: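 Whole CHO-NPSR cells at about 95% confluence were washed with PBS. They were then incubated for 90 min at room temperature in DMEM with 0.1% BSA, 0.15 nM [125I]Y10-NPS and increasing concentrations of unlabeled human NPS or test compound. Nonspecific binding was taken with 1 μM NPS. Cells were washed in ice-cold PBS, lysed in 1 N NaOH and gamma-counted. Experiments were run in duplicate.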

[3] = target: T1, NPSR; test: cAMP assay; format: cell-based; conditions: Table 5
[4] = target: T1, NPSR; test: Intracellular calcium assay; format: cell-based

Structure (SMILES): O=C1OC(c2ccccc2)(c2ccccc2)N2CCN(C(=O)NCc3ccc(F)cc3)CC12 (centres unmarked) [Compound 1, N-(4-fluorobenzyl)-1-oxo-3,3-diphenyltetrahydro-1H-oxazolo[3,4-a]pyrazine-7(3H)-carboxamide]
effect on NPS induced hyperlocomotion ([1]; mice): partially reduce the NPS induced hyperlocomotion

Structure (SMILES): CCC(C)(CCN1CCOCC1)N(Cc1cc2ccccc2n(C)c1=O)C(=O)C1CCCCC1 (centres unmarked) [Compound 2, N-(3-methyl-1-morpholinopentan-3-yl)-N-((1-methyl-2-oxo-1,2-dihydroquinolin-3-yl)methyl)cyclohexanecarboxamide]
effect on NPS induced hyperlocomotion ([1]; initial pharmacological results): capacity to reduce the NPS induced hyperlocomotion

Ki [2]: 210 nM
Structure (SMILES): COc1ccc(C2c3c(ncn(CCN4CCOCC4)c3=N)Oc3ccc4ccccc4c32)cc1OC (centres unmarked) [Compound 3a, 10-(2-morpholinoethyl)-12-(3,4-dimethoxyphenyl)-12H-naphtho[1',2':5,6]pyrano[2,3-d]pyrimidin-11-imine]

cAMP activity (in words) [3]: no cAMP activity
Structure (SMILES): COc1cccc(C2c3c(ncn(-c4ccccc4C#N)c3=N)Oc3ccc4ccccc4c32)c1 (centres unmarked) [Compound 3aa, 10-(2-Cyanophenyl)-12-(3-methoxyphenyl)-12H-naphtho[1',2':5,6]pyrano[2,3-d]pyrimidin-11-imine]

IC50 [4]: > 30000 nM
Structure (SMILES): COc1ccc(C2c3c(N)nc(Cc4ccccc4)nc3Oc3ccc4ccccc4c32)cc1OC (centres unmarked) [Compound 10a]
